In paper PMC8710994 (Redox Biology, 2021):
Values belong to the compound of their own block, whether it stands above or below them.

Columns and labels:
[1] = system: APAP-induced acute liver injury; test: APAP-induced acute liver injury in mice; format: in vivo, C57BL/6 male mice
[2] = MTT cytotoxicity assay, LO2; format: cell-based, human; details: human, LO2 cells
[3] = target: T1, Keap1–Nrf2 interaction (Homo sapiens, UniProt Q14145); test: Fluorescence polarization; details: read-out: Keap1–Nrf2 binding inhibition IC50; FP assay
T1 sequence (Q14145 whole entry): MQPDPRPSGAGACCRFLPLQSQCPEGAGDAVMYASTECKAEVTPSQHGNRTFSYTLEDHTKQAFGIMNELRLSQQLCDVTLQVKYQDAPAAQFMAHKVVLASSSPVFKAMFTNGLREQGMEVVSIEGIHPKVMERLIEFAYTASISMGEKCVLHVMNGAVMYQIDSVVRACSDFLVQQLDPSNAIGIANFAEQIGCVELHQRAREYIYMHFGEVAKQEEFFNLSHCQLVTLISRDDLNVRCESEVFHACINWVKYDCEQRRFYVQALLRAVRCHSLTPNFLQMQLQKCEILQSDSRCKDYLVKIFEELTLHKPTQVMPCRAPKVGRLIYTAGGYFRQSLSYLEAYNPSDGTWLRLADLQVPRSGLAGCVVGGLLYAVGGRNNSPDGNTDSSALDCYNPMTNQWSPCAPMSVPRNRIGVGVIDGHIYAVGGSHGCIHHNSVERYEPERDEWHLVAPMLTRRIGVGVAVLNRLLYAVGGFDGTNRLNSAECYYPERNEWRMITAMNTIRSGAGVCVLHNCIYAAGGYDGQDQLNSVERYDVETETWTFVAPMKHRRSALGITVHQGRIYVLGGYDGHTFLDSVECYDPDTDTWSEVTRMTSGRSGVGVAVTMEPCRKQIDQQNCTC

[4] = target: Keap1 and Nrf2 binding (Homo sapiens, UniProt Q14145); test: Competitive assay; details: competitive inhibitor, double-reciprocal plot
Chain of Keap1 and Nrf2 binding (Q14145 whole entry): as above
In short: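 Fluorescence polarisation kit assay. Diluted Keap1 ([…]) was combined with Nrf2 peptide (1 μM stock), BSA and test compound in kit buffer. The mix was incubated 0.5 h at ambient temperature and read at excitation 485 nm, emission 535 nm. For the competitive format, wells held […] Nrf2 with test compound at several concentrations.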

[5] = target: T2, Keap1 (Homo sapiens, UniProt Q14145); test: Isothermal titration calorimetry with recombinant Keap1; format: binding
T2 sequence (Q14145 whole entry): as above
In short: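 Human His6-Keap1 was expressed in E. coli BL21(DE3) (1 mM IPTG, 37 °C, 4 h) and purified on a His column. Protein and test compound were dialysed into 20 mM Bis-Tris, 150 mM NaCl, 2 mM DTT. Compound (200 μM) was titrated into protein (20 μM) in 19 × 2 μL injections, 150 s apart, at 25 °C and 750 rpm. Control titrations were included; data were fitted with a composite model.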

[6] = target: T3, Nrf2 (Homo sapiens, UniProt Q16236); test: Isothermal titration calorimetry with recombinant Nrf2; format: binding; details: 200 μM of 1 titrated into Nrf2 (20 μM)
T3 sequence (Q16236 1-605): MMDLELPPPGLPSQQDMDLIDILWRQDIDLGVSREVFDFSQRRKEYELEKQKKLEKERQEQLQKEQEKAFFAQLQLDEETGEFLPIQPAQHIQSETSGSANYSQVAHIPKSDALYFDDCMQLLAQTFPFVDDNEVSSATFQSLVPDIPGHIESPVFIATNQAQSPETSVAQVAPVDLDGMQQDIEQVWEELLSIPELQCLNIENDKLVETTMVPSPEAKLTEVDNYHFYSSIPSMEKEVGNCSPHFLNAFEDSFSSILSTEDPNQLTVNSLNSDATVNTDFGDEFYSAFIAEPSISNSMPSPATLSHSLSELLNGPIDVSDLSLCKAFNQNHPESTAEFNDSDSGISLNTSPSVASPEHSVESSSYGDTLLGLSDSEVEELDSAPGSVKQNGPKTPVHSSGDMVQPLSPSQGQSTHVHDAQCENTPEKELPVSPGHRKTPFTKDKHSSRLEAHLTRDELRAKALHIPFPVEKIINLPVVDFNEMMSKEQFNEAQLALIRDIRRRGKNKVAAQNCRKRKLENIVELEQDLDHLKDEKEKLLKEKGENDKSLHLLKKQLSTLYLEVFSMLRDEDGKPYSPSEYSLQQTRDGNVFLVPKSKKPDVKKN

[7] = target: T2, Keap1; test: Cellular thermal shift assay; format: cell-based; details: 1 at 5.0 μM, LO2 cell lysates
In short: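 LO2 lysate from 2 × 10^6 cells was diluted in PBS and split into equal aliquots. Aliquots were treated with test compound (5.0 μM) or DMSO for 30 min at room temperature, then heated individually across a temperature series. They were centrifuged, and supernatants were run on SDS-PAGE and immunoblotted for Keap1.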

[8] = target: T3, Nrf2; test: Cellular thermal shift assay; format: cell-based; details: 1 at 5.0 μM, LO2 cell lysates
[9] = Stability by UV-Vis and 1H NMR over 7 days; format: physicochemical; details: 4:1 acetonitrile/aqueous medium, seven days
[10] = system: LO2 cells; test: Cellular uptake in LO2 cells by ICP-MS; format: in vitro ADME, human; details: 5 μM
In short: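 LO2 cells were incubated with test compound at 5 μM for varying times. Iridium was then quantified by ICP-MS in whole cells and in separated nuclear and cytoplasmic fractions. Three independent experiments were run, shown as mean ± standard deviation; one-way ANOVA with Tukey's test.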

[11] = target: T1, Keap1–Nrf2 interaction; test: Co-immunoprecipitation of Keap1 and Nrf2 in LO2 cells; format: cell-based; details: 5.0 μM, 8 h
[12] = system: Nrf2; test: Nrf2 nuclear translocation in LO2 cells; format: cell-based, human; details: after 1 h
[13] = system: LO2 cells; test: ROS detection; format: cell-based, human; details: 5 μM, 8 h
In short: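 LO2 cells were treated with H2O2 (800 μM, 3 h) and test compound (5 μM, 8 h). Cells were labelled with 5 μM H2DCF-DA in serum-free DMEM at 37 °C for 30 min, washed, and imaged by confocal microscopy at excitation 488 nm, emission 525 nm.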

[14] = system: proteasome; test: Proteasome activity fluorometric assay kit; format: cell-based, human; details: 5 μM, 8 h
In short: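 LO2 cells were treated 8 h with test compound (5 μM). Proteasome activity was then measured with a commercial fluorometric kit, with MG132 as positive control.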

[15] = system: LO2 cells; test: Mitochondrial membrane potential by rhodamine 123 staining in LO2 cells; format: cell-based, human; details: 5 μM, 8 h
In short: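 LO2 cells were attached overnight, then treated 8 h with test compound (5 μM). CCCP (10 μM, 1 h) was the positive control. Cells were stained with rhodamine 123 (5 μg/mL, 30 min) for fluorescence microscopy. For quantitation, washed cells at 1.0 × 10^5 cells/mL were stained at 37 °C in the dark for 30 min and read by spectrofluorometer at excitation 505 nm, emission 534 nm.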

[16] = system: HO-1 and NQO1; test: HO-1 and NQO1 levels in LO2 cells by Western blotting; format: cell-based, human
[17] = system: LO2 cells; test: MTT cytotoxicity assay, LO2; format: cell-based, human; details: read-out: cytotoxicity IC50; LO2, MTT, 48 h
[18] = system: LO2 cells; test: Cytoprotection against APAP-induced cytotoxicity in LO2 cells; format: cell-based, human
[19] = Pharmacokinetic profile in mouse plasma by ICP-MS; format: in vivo; details: mice
In short: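 After an overnight fast, C57BL/6J mice received test compound at 5.0 mg kg−1 i.p. Blood was collected into EDTA-2Na at 0, 0.5, 1, 2, 6, 12, 24 and 48 h. Plasma iridium was quantified by ICP-MS, n = 4, shown as mean ± SD.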

[20] = system: mice; test: Toxicity evaluation and organ distribution in mice; format: in vivo
In short: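 Mice received test compound at 2.5 or 5.0 mg kg−1 i.p.; body and organ weights were recorded after 6 h. Organ index = organ wet weight/body weight × 100%; the figure legend reports indexes at 12 h, n = 5. About 100 mg tissue was ground in liquid nitrogen, nitric-acid digested, and analysed for iridium by ICP-MS. Organs were fixed 24 h, sectioned at 4 μm, and H&E stained.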

[21] = 1 at 5.0 mg kg−1, 6 h after APAP challenge

Compound: CC(=O)Nc1ccc(O)cc1 [APAP, Acetaminophen, reference compound]
serum ALT, maximum level ([1]; 12 h after APAP challenge): 3334.98 U/L
serum AST, maximum level ([1]; 12 h after APAP challenge): 2002.31 U/L
serum ALT ([1]; 48 h after APAP challenge): 608.41 U/L
serum AST ([1]; 48 h after APAP challenge): 488.20 U/L
increase in serum ALT compared with the control group ([1]; APAP 400 mg kg−1): 188 fold
increase in serum AST compared with the control group ([1]; APAP 400 mg kg−1): 216 fold
percentage of necrotic liver areas ([1]; APAP 400 mg kg−1 i.p. alone (model group)): 21.01%

Compound: Clc1cc(-c2ccccc2)nc2ccccc12 [Ligand 7, 4-chloro-2-phenylquinoline]
IC50 at 48 h [2]: > 100 µM

Compound: Cc1ccc2ccc3ccc(C)nc3c2n1 [Ligand 8, 2,9-dimethyl-1,10-phenanthroline]
IC50 at 48 h [2]: > 100 µM

IC50 [3]: 1.09 µM
Ki [4]: 1.03 µM
-TΔS (ITC) ([5]; Keap1): -1.64 kcal/mol
stoichiometry N (ITC) ([5]; Keap1): 0.962 ± 0.026
ΔG (ITC) ([5]; Keap1): -8.39 kcal/mol
ΔH (ITC) ([5]; Keap1): -6.75 kcal/mol
Kd ([5]; read-out: Kd (ITC), 200 μM of 1 titrated into Keap1 (20 μM), 25 °C): 0.71 ± 0.79 µM
binding to Nrf2 by ITC [6]: no binding was observed
shift of Keap1 melting curve [7]: ca. 6 °C
shift of Nrf2 melting curve [8]: no significant shift
stability [9]: good stability
cellular permeability (iridium levels in nucleus and cytoplasm) [10]: good cellular permeability
elimination half-life ([19]; 5 mg kg−1 i.p.): 12 h
maximum mean peak area in plasma (Cmax) ([19]; 5.0 mg kg−1 i.p.): 13700 ng/mL
Cmax ([19]; read-out: maximum mean peak area in plasma (Cmax), 5.0 mg kg−1 i.p.): 13.4 µM
Compound: [Ir (clpq)2 (2,9-dmphen)](PF6) [Complex 1]
Nrf2 co-precipitated with Keap1 [11]: reduction of Nrf2 co-precipitated with Keap1
Nrf2 accumulation in the nucleus [12]: induced Nrf2 accumulation in the nucleus
effect on ROS elevation [13]: no significant effect
effect on proteasomal inhibition [14]: no significant effect
effect on mitochondrial dysfunction [15]: no significant effect
levels of HO-1 and NQO1 ([16]; 6 h treatment): increased
increase of HO-1 and NQO1 levels in Keap1 knockdown cells versus control cells ([16]; Keap1 siRNA): less effective
increase of HO-1 and NQO1 levels after Nrf2 knockdown ([16]; Nrf2 siRNA): muted
IC50 [17]: 48 µM
cell viability of LO2 cells after treatment with APAP [18]: dose-dependent restoration of cell viability
reductions of AST levels ([1]; 1 (5 mg/kg), time intervals 6, 12, 24 and 48 h after APAP): 32.29–53.62%
decrease of serum ALT [1, 21]: 23.5%
decrease of serum AST [1, 21]: 25.2%
percentage of necrotic liver areas ([1]; APAP 400 mg kg−1 + 1 at 2.5 mg kg−1 i.p. once daily for five days): 16.04%
percentage of necrotic liver areas ([1]; APAP 400 mg kg−1 + 1 at 5.0 mg kg−1 i.p. once daily for five days): 8.99%
Nrf2 levels in the nucleus (liver) in comparison to the APAP group ([1]; mice, APAP + 1): significantly increased
protein expression of Keap1 (liver) ([1]; mice, APAP + 1): remained basal
organ damage (organ morphology, organ index, H&E) ([20]; 5.0 mg kg−1 i.p., 6, 12 and 24 h): did not cause organ damage
concentration in various organs (ICP-MS) ([20]; i.p., 6 h): mainly concentrated in the liver and kidney
